This is a sample that favours compounds with a hit; in the whole collection about 2.2% have one here.
SF1 activator = activators of human SF-1, primary screen, cell-based, CHO-K1, Gal4-SF-1 LBD, luciferase luminescence; activation, % at 10 µM; CHO-K1 Gal4-SF-1 LBD luciferase reporter; % increase over DMSO SF-1-specific signal; 65,000 tested, 1.9% active;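 active = activation above the mean activation of all tested compounds plus 3 SD, cut at about 50% in these data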
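Assay system: CHO-K1 cells co-transfected with Gal4 DBD–human SF-1 LBD, 5xGal4 luciferase reporter; doses: 10 µM only; incubation: 20 h compound exposure at 37 °C after 1 h cell settling; signal: luciferase light emission; evaluation: percent activation versus DMSO; repeats: one test per compound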
MT1-MMP txn act = MT1-MMP promoter reporter activation – cell-based, luciferase luminescence, primary screen; HT1080 MT1-MMP promoter luciferase reporter, overnight; hits give high values; activation factor at 10 µM; 86,000 tested, 0.16% active; AID 750, 2007;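 active = activation factor of at least 2 for MT1-MMP transcription at 10 µM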
RORa activator = activators of orphan receptor RORA, primary screen, cell-based, luminescence; Nuclear receptor ROR-alpha (Homo sapiens), P35398; CHO-K1 Gal4-RORA LBD luciferase reporter; percent increase over mock-subtracted basal signal; activation, % at 10 µM; 65,000 tested, 1.5% active; AID 560, 2006;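 active = activation above the mean of all tested compounds plus 3 SD, cut at about 49% in these data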;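 also: 0% = DMSO-treated RORA cells and 100% = added signal equal to DMSO minus mock-transfected cells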
E coli RNAP = E. coli RNAP inhibitors, biochemical; E. coli RNA polymerase, fluorescence transcription assay; inhibition, %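 (tested at 10 µM)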; 62,000 tested, 0.2% active; in the data active = inhibition above about 20%;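 also: 0% = enzyme without compound and 100% = no enzyme blank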
TNAP act DEA = human TNAP enzyme activators, primary screen, biochemical, luminescent, intermediate phosphate acceptor level; AID 813, 2007; Alkaline phosphatase, tissue-nonspecific isozyme (Homo sapiens), P05186; activation factor at 20 µM; purified TNAP, CDP-star luminescence, 100 mM DEA, 30 min; hits give high values; scale: 0 levamisole-inhibited, 1 vehicle-only enzyme; 64,000 tested, under 10 active;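 active = activation factor of at least 2 at 20 µM, relative to controls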
Target sequence (P05186 whole entry, looked up): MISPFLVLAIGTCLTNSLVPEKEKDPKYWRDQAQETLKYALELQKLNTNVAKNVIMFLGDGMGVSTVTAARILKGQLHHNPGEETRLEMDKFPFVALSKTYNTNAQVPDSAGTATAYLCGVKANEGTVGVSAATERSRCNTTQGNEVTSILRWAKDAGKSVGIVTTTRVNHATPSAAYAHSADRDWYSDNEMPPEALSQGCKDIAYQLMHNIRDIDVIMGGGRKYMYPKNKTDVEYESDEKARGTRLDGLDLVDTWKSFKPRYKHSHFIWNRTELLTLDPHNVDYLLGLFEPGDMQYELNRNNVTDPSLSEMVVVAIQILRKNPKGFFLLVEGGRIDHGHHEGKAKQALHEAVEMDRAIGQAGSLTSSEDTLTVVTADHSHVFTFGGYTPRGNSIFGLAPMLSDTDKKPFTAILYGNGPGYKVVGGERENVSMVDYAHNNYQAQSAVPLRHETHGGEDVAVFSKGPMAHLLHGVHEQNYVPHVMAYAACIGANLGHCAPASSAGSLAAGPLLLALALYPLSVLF
AP complement = alternative complement pathway inhibitors, primary screen, biochemical, ELISA, human serum, orthogonally pooled compounds. 62,000 tested, 0.08% active. inhibition, % at 5 µM. LPS-coated ELISA, C3 deposition; tested in compound mixtures;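 active = inhibition above 30% in each of the two pooled mixtures holding the compound, so the lower value exceeds 30%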;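 also: 0% = serum in Mg-EGTA without compound and 100% = EDTA serum blank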
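Test system: human serum complement alternative pathway, C3 deposition onto LPS / Medium: Mg2+-EGTA GVB++ buffer containing human serum at 1:15 dilution / Probe or stimulus: Plate-bound LPS / Times: 1 h at 37 °C / Signal: ELISA with HRP anti-human C3 antibody, TMB substrate, absorbance 450 nm / Measure: percent inhibition / Repeats: two pool placements per compound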
An asterisk follows results filed as active.

Results for O=C(OCC(=O)c1c[nH]c2ccccc12)C1=COCCO1 ?
SF1 activator: 109.2*; MT1-MMP txn act: 2.1*; RORa activator: 54.8*; E coli RNAP: 14.2; TNAP act DEA: 0.9; AP complement: 0.9

Results for O=C(CSc1ccc2ccccc2n1)N1CCC(c2noc3ccc(F)cc23)CC1 ?
MT1-MMP txn act: 1.2

How did COC(=O)c1c(NC(C)=O)sc2c1CCCC2 do in these assays?
SF1 activator: 5.2; MT1-MMP txn act: 1.1; RORa activator: -9.3; E coli RNAP: 3.1; TNAP act DEA: 1; AP complement: -10.9

Results for COc1cccc(NC(=O)c2nnn(Cc3ccc(Br)cc3F)c2N)c1 ?
SF1 activator: 1.8; MT1-MMP txn act: 1.2; RORa activator: 58.3*; E coli RNAP: 7.0; TNAP act DEA: 0.8; AP complement: 10.1

What do the screens show for `O=C(Nc1ccccc1)N1CCC(c2ccccc2)C1` (stereo not drawn)?
SF1 activator: 68.4*; MT1-MMP txn act: 1.5; RORa activator: 44.5; E coli RNAP: 5.4; TNAP act DEA: 0.8; AP complement: -1.2

What do the screens show for `COC(=O)c1c(C)[nH]c(C(=O)OCc2ccc(F)cc2)c1C`?
SF1 activator: 59.8*; MT1-MMP txn act: 1.4; RORa activator: 29.5; TNAP act DEA: 1

Results for Cc1c(C(=O)Nc2ccc3c(c2)OCO3)sc2ncn(CC(=O)N3CC(C)CC(C)C3)c(=O)c12 (stereo not drawn) ?
MT1-MMP txn act: 1.1

Results for COC(=O)[C@@]1(Cc2ccc(F)cc2)[C@H]2c3cc(C(=O)N4CCCC4)n(Cc4ccc(C)o4)c3C[C@H]2CN1C(=O)c1ccccc1 ?
MT1-MMP txn act: 1.1

How did COCCCN(C(C)=O)c1nc(-c2ccc(OC)cc2)cs1 do in these assays?
SF1 activator: 98.1*; MT1-MMP txn act: 1.5; RORa activator: 84.5*; E coli RNAP: 9.4; TNAP act DEA: 0.8; AP complement: 3.4

What do the screens show for `COc1ccccc1-c1cc(C(=O)Nc2cccnc2)no1`?
SF1 activator: 13.8; MT1-MMP txn act: 0.7; RORa activator: 19.5; E coli RNAP: 1.3; TNAP act DEA: 1; AP complement: 10.0

Results for Cn1c(SCc2nc3ccccc3c(=O)[nH]2)nnc1-c1ccco1 ?
SF1 activator: -3.3; MT1-MMP txn act: 1; RORa activator: -8.1; E coli RNAP: 4.0; TNAP act DEA: 0.8; AP complement: 11.8

Results for CC(C)Cc1nnc(NC(=O)CCC(=O)N2CCN(c3ccccn3)CC2)s1 ?
MT1-MMP txn act: 1.2

What do the screens show for `Cc1ccc(-c2noc(CSc3nnnn3C3CCCCC3)n2)cc1`?
SF1 activator: -30.2; MT1-MMP txn act: 1.1; RORa activator: 9.9; E coli RNAP: 7.1; TNAP act DEA: 1; AP complement: 8.7

Results for N#C/C(C(=O)Oc1ccccc1)=C1\C=CC=CN1 ?
SF1 activator: 35.2; MT1-MMP txn act: 1.3; RORa activator: 58.5*; E coli RNAP: -6.9; TNAP act DEA: 0.9; AP complement: 21.8

What do the screens show for `COc1cccc(OCc2nc3ncc(Br)cc3[nH]2)c1`?
SF1 activator: 76.1*; MT1-MMP txn act: 1.4; RORa activator: 60.4*; E coli RNAP: 9.6; TNAP act DEA: 1; AP complement: 10.5

How did O=C1OC(c2ccccc2)=N/C1=C\N1CCCCC1 do in these assays?
MT1-MMP txn act: 1.6

Results for Cc1ccc(C)c(OCCOCCN2CC(C)OC(C)C2)c1C (stereo not drawn) ?
MT1-MMP txn act: 1.2

Results for Clc1ccc(OCc2nc(-c3ccncc3)no2)c(Cl)c1 ?
SF1 activator: 85.7*; MT1-MMP txn act: 0.7; RORa activator: 47.7; E coli RNAP: 8.2; TNAP act DEA: 0.9; AP complement: 1.5

What do the screens show for `COc1cccc2cc(C(=O)Nc3cccnc3N3CCOCC3)c(=O)oc12`?
SF1 activator: -4.0; MT1-MMP txn act: 1; RORa activator: -1.7; E coli RNAP: -2.0; TNAP act DEA: 0.9; AP complement: 7.4

How did Cc1ccc(-c2noc(CCC(=O)N(C)c3ccccc3C)n2)cc1 do in these assays?
SF1 activator: -15.7; MT1-MMP txn act: 1.4; RORa activator: -19.4; E coli RNAP: 8.4; TNAP act DEA: 0.9; AP complement: 5.3

Results for Cc1ccc(-c2cc(C(=O)N3CCCC3)no2)cc1 ?
SF1 activator: -50.9; MT1-MMP txn act: 0.1; RORa activator: -50.7; E coli RNAP: 3.9; TNAP act DEA: 0.8; AP complement: 13.9

How did Cc1sc2c(c1C)CN(Cc1ccco1)CN2C(=O)c1ccccc1 do in these assays?
SF1 activator: 22.4; MT1-MMP txn act: 2.1*; RORa activator: 20.0; E coli RNAP: -0.5; TNAP act DEA: 0.7; AP complement: 11.2

How did COc1ccc(-c2noc(-c3ccco3)n2)cc1OC do in these assays?
SF1 activator: 50.5*; MT1-MMP txn act: 1.1; RORa activator: 44.2; E coli RNAP: 6.9; TNAP act DEA: 1; AP complement: -1.8

How did CCOC(=O)C1=C(CCc2ccccc2)NC(=O)NC1c1ccc(Cl)cc1 (stereo not drawn) do in these assays?
MT1-MMP txn act: 1.1

How did CC(=O)Nc1ccc(-c2cc3ccccc3o2)cc1 do in these assays?
SF1 activator: 61.4*; MT1-MMP txn act: 1.1; RORa activator: 2.5; E coli RNAP: 12.0; TNAP act DEA: 0.8; AP complement: -5.6

How did C/C(N)=C(/C#N)C(=O)CSc1nnc(-c2ccc(OC(F)F)cc2)o1 do in these assays?
SF1 activator: 63.0*; MT1-MMP txn act: 1.5; RORa activator: 39.8; E coli RNAP: 1.1; TNAP act DEA: 0.9; AP complement: 9.8

Results for CCC(C)(C(=O)NC1CCCC1)N(C(=O)CC1NC(=O)NC1=O)c1ccc(C)cc1 (stereo not drawn) ?
MT1-MMP txn act: 1.1

How did C/C(=N\O)c1ccc2c3ccccc3n(C)c2c1 do in these assays?
SF1 activator: 54.3*; MT1-MMP txn act: 1.5; RORa activator: 45.0; E coli RNAP: 6.0; TNAP act DEA: 1.1; AP complement: -3.8

How did Cn1nc(-c2ccc(Cl)cc2)c2cc(C(=O)NCCCN3CCCC3)sc21 do in these assays?
SF1 activator: 56.0*; MT1-MMP txn act: 1.4; RORa activator: 10.6; E coli RNAP: -4.7; TNAP act DEA: 0.9; AP complement: 23.3

What do the screens show for `CCN1CCCC1CNC(=O)c1nn(-c2ccc(C)cc2)c(=O)c2c1c1ccccc1n2C` (stereo not drawn)?
SF1 activator: -7.0; MT1-MMP txn act: 1.4; RORa activator: -9.7; E coli RNAP: -2.5; TNAP act DEA: 1; AP complement: 10.9

What do the screens show for `C1CCN(c2nc3nonc3nc2N2CCCCC2)CC1`?
SF1 activator: -13.3; MT1-MMP txn act: 1.2; RORa activator: 18.7; E coli RNAP: 11.1; TNAP act DEA: 0.9; AP complement: 6.1

How did CCOC(=O)c1c(C)[nH]c(C)c1C(=O)CSc1nnc(-c2ccc(OC(F)F)cc2)o1 do in these assays?
MT1-MMP txn act: 1.2

High-throughput results deposited in PubChem BioAssay by several laboratories.
